Assays:
Format in all cases: functional
[1] = system: Brassica rapa subsp. oleifera; assay: Herbicidal activity against Brassica rapa subsp. oleifera assessed as inhibition of fresh weed plant weight at 187.5 g/ha using post-emergence treatment protocol
How it was run: (§1)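 Test compounds made up as emulsions by dissolving in 100 µL N,N-dimethylformamide, then adding a little Tween 20 and water. For post-emergence, weed seedlings at one leaf and one stem were sprayed at the same rates as the pre-emergence test. Fresh weight was recorded 15 days after treatment and expressed as percent inhibition versus controls. All treatments were run in triplicate.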

[2] = system: Echinochloa crus-galli; assay: Herbicidal activity against Echinochloa crus-galli (barnyard grass) assessed as inhibition of fresh weed plant weight at 187.5 g/ha using pre-emergence treatment protocol; how it was run: as §1
[3] = system: Echinochloa crus-galli; assay: Herbicidal activity against Echinochloa crus-galli (barnyard grass) assessed as inhibition of fresh weed plant weight at 1500 g/ha using pre-emergence treatment protocol
[4] = system: Amaranthus retroflexus; assay: Herbicidal activity against Amaranthus retroflexus assessed as inhibition of fresh weed plant weight at 375 g/ha using post-emergence treatment protocol; how it was run: as §1
[5] = system: Amaranthus retroflexus; assay: Herbicidal activity against Amaranthus retroflexus assessed as inhibition of fresh weed plant weight at 1500 g/ha using pre-emergence treatment protocol
[6] = system: Digitaria sanguinalis; assay: Herbicidal activity against Digitaria sanguinalis (hairy crabgrass) assessed as inhibition of fresh weed plant weight at 1500 g/ha using pre-emergence treatment protocol
[7] = system: Brassica rapa subsp. oleifera; assay: Herbicidal activity against Brassica rapa subsp. oleifera assessed as inhibition of fresh weed plant weight at 750 g/ha using pre-emergence treatment protocol
[8] = system: Brassica rapa subsp. oleifera; assay: Herbicidal activity against Brassica rapa subsp. oleifera assessed as inhibition of fresh weed plant weight at 1500 g/ha using pre-emergence treatment protocol
[9] = system: Brassica rapa subsp. oleifera; assay: Herbicidal activity against Brassica rapa subsp. oleifera assessed as inhibition of fresh weed plant weight at 375 g/ha using post-emergence treatment protocol; how it was run: as §1
[10] = system: Digitaria sanguinalis; assay: Herbicidal activity against Digitaria sanguinalis (hairy crabgrass) assessed as inhibition of fresh weed plant weight at 1500 g/ha using post-emergence treatment protocol; how it was run: as §1
[11] = system: Amaranthus retroflexus; assay: Herbicidal activity against Amaranthus retroflexus assessed as inhibition of fresh weed plant weight at 187.5 g/ha using post-emergence treatment protocol; how it was run: as §1
[12] = system: Echinochloa crus-galli; assay: Herbicidal activity against Echinochloa crus-galli (barnyard grass) assessed as inhibition of fresh weed plant weight at 187.5 g/ha using post-emergence treatment protocol; how it was run: as §1
[13] = system: Echinochloa crus-galli; assay: Herbicidal activity against Echinochloa crus-galli (barnyard grass) assessed as inhibition of fresh weed plant weight at 750 g/ha using post-emergence treatment protocol; how it was run: as §1
[14] = system: Digitaria sanguinalis; assay: Herbicidal activity against Digitaria sanguinalis (hairy crabgrass) assessed as inhibition of fresh weed plant weight at 750 g/ha using pre-emergence treatment protocol
[15] = system: Echinochloa crus-galli; assay: Herbicidal activity against Echinochloa crus-galli (barnyard grass) assessed as inhibition of fresh weed plant weight at 750 g/ha using pre-emergence treatment protocol
[16] = system: Amaranthus retroflexus; assay: Herbicidal activity against Amaranthus retroflexus assessed as inhibition of fresh weed plant weight at 187.5 g/ha using pre-emergence treatment protocol
[17] = system: Echinochloa crus-galli; assay: Herbicidal activity against Echinochloa crus-galli (barnyard grass) assessed as inhibition of fresh weed plant weight at 375 g/ha using post-emergence treatment protocol; how it was run: as §1
[18] = system: Amaranthus retroflexus; assay: Herbicidal activity against Amaranthus retroflexus assessed as inhibition of fresh weed plant weight at 1500 g/ha using post-emergence treatment protocol; how it was run: as §1
[19] = system: Amaranthus retroflexus; assay: Herbicidal activity against Amaranthus retroflexus assessed as inhibition of fresh weed plant weight at 750 g/ha using post-emergence treatment protocol; how it was run: as §1
[20] = system: Digitaria sanguinalis; assay: Herbicidal activity against Digitaria sanguinalis (hairy crabgrass) assessed as inhibition of fresh weed plant weight at 375 g/ha using pre-emergence treatment protocol
[21] = system: Digitaria sanguinalis; assay: Herbicidal activity against Digitaria sanguinalis (hairy crabgrass) assessed as inhibition of fresh weed plant weight at 375 g/ha using post-emergence treatment protocol; how it was run: as §1
[22] = system: Digitaria sanguinalis; assay: Herbicidal activity against Digitaria sanguinalis (hairy crabgrass) assessed as inhibition of fresh weed plant weight at 187.5 g/ha using post-emergence treatment protocol; how it was run: as §1
[23] = system: Brassica rapa subsp. oleifera; assay: Herbicidal activity against Brassica rapa subsp. oleifera assessed as inhibition of fresh weed plant weight at 187.5 g/ha using pre-emergence treatment protocol
[24] = system: Amaranthus retroflexus; assay: Herbicidal activity against Amaranthus retroflexus assessed as inhibition of fresh weed plant weight at 375 g/ha using pre-emergence treatment protocol
[25] = system: Brassica rapa subsp. oleifera; assay: Herbicidal activity against Brassica rapa subsp. oleifera assessed as inhibition of fresh weed plant weight at 1500 g/ha using post-emergence treatment protocol; how it was run: as §1
[26] = system: Amaranthus retroflexus; assay: Herbicidal activity against Amaranthus retroflexus assessed as inhibition of fresh weed plant weight at 750 g/ha using pre-emergence treatment protocol; how it was run: as §1
[27] = system: Digitaria sanguinalis; assay: Herbicidal activity against Digitaria sanguinalis (hairy crabgrass) assessed as inhibition of fresh weed plant weight at 187.5 g/ha using pre-emergence treatment protocol
[28] = system: Brassica rapa subsp. oleifera; assay: Herbicidal activity against Brassica rapa subsp. oleifera assessed as inhibition of fresh weed plant weight at 750 g/ha using post-emergence treatment protocol; how it was run: as §1
[29] = system: Digitaria sanguinalis; assay: Herbicidal activity against Digitaria sanguinalis (hairy crabgrass) assessed as inhibition of fresh weed plant weight at 750 g/ha using post-emergence treatment protocol; how it was run: as §1
[30] = system: Echinochloa crus-galli; assay: Herbicidal activity against Echinochloa crus-galli (barnyard grass) assessed as inhibition of fresh weed plant weight at 375 g/ha using pre-emergence treatment protocol; how it was run: as §1
[31] = system: Echinochloa crus-galli; assay: Herbicidal activity against Echinochloa crus-galli (barnyard grass) assessed as inhibition of fresh weed plant weight at 1500 g/ha using post-emergence treatment protocol; how it was run: as §1
[32] = system: Brassica rapa subsp. oleifera; assay: Herbicidal activity against Brassica rapa subsp. oleifera assessed as inhibition of fresh weed plant weight at 375 g/ha using pre-emergence treatment protocol

Structure (SMILES)	inhibition at 187.5 g/ha [1] [%]	inhibition at 187.5 g/ha [2] [%]	inhibition at 1500 g/ha [3] [%]	inhibition at 375 g/ha [4] [%]	inhibition at 1500 g/ha [5] [%]	inhibition at 1500 g/ha [6] [%]	inhibition at 750 g/ha [7] [%]	inhibition at 1500 g/ha [8] [%]	inhibition at 375 g/ha [9] [%]	inhibition at 1500 g/ha [10] [%]	inhibition at 187.5 g/ha [11] [%]	inhibition at 187.5 g/ha [12] [%]	inhibition at 750 g/ha [13] [%]	inhibition at 750 g/ha [14] [%]	inhibition at 750 g/ha [15] [%]	inhibition at 187.5 g/ha [16] [%]	inhibition at 375 g/ha [17] [%]	inhibition at 1500 g/ha [18] [%]	inhibition at 750 g/ha [19] [%]	inhibition at 375 g/ha [20] [%]	other results
C#CCN1C(=O)COc2cc(F)c(-n3nnc4c(cnn4CCC)c3=O)cc21	35.4	43.7	95.4	41.5	100	100	82.1	98.1	64.6	33.9	14.6	0.5	61	93.5	87	37.7	19	99.6	87.8	91.3	inhibition at 375 g/ha [21]: 5.6%; inhibition at 187.5 g/ha [22]: 0%; inhibition at 187.5 g/ha [23]: 63.4%; inhibition at 375 g/ha [24]: 73.8%; inhibition at 1500 g/ha [25]: 90.7%; inhibition at 750 g/ha [26]: 100%; inhibition at 187.5 g/ha [27]: 80.4%; inhibition at 750 g/ha [28]: 70.3%; inhibition at 750 g/ha [29]: 16.7%; inhibition at 375 g/ha [30]: 80.1%; inhibition at 1500 g/ha [31]: 91.5%; inhibition at 375 g/ha [32]: 67.9%
C#CCOc1cc(-n2nnc3nn(CC=C)cc3c2=O)c(F)cc1Cl	2.9	0	40.9	100	100	79.6	37.3	65.8	18.9	36.1	22	0	9.3	47.8	19.5	41	0.5	100	100	6.5	inhibition at 375 g/ha [21]: 8.3%; inhibition at 187.5 g/ha [22]: 0%; inhibition at 187.5 g/ha [23]: 16.4%; inhibition at 375 g/ha [24]: 90.2%; inhibition at 1500 g/ha [25]: 70.3%; inhibition at 750 g/ha [26]: 93.4%; inhibition at 187.5 g/ha [27]: 2.2%; inhibition at 750 g/ha [28]: 36.6%; inhibition at 750 g/ha [29]: 13.9%; inhibition at 375 g/ha [30]: 0%; inhibition at 1500 g/ha [31]: 20.3%; inhibition at 375 g/ha [32]: 25.4%
C=CCOc1cc(-n2nnc3nn(CC=C)cc3c2=O)c(F)cc1Cl	6.3	0	39.6	100	100	18	23.9	50.7	8.6	60.7	36.6	14.1	18	8.7	22.1	100	16.1	100	100	4.3	inhibition at 375 g/ha [21]: 33.3%; inhibition at 187.5 g/ha [22]: 22.2%; inhibition at 187.5 g/ha [23]: 3%; inhibition at 375 g/ha [24]: 100%; inhibition at 1500 g/ha [25]: 60.8%; inhibition at 750 g/ha [26]: 100%; inhibition at 187.5 g/ha [27]: 0%; inhibition at 750 g/ha [28]: 32.6%; inhibition at 750 g/ha [29]: 44.4%; inhibition at 375 g/ha [30]: 18.4%; inhibition at 1500 g/ha [31]: 35.8%; inhibition at 375 g/ha [32]: 13.4%
C#CCN1C(=O)COc2cc(F)c(-n3nnc4nn(CCC)cc4c3=O)cc21	11.4	0	37.8	100	100	51.6	55.2	75.1	18.9	43.8	56.1	10.2	25.9	32.6	16.9	100	11.2	100	100	26.1	inhibition at 375 g/ha [21]: 16.7%; inhibition at 187.5 g/ha [22]: 13.9%; inhibition at 187.5 g/ha [23]: 16.4%; inhibition at 375 g/ha [24]: 100%; inhibition at 1500 g/ha [25]: 27.9%; inhibition at 750 g/ha [26]: 100%; inhibition at 187.5 g/ha [27]: 0%; inhibition at 750 g/ha [28]: 19.4%; inhibition at 750 g/ha [29]: 22.2%; inhibition at 375 g/ha [30]: 5.6%; inhibition at 1500 g/ha [31]: 40.9%; inhibition at 375 g/ha [32]: 45.5%
C=CCN1C(=O)COc2cc(F)c(-n3nnc4nn(CCC)cc4c3=O)cc21	0	10.8	60.4	85.4	100	78.6	69.4	88.7	29.1	0	7.3	0	5.4	54.3	35.9	27.9	2.4	100	100	39.1	inhibition at 375 g/ha [21]: 0%; inhibition at 187.5 g/ha [22]: 0%; inhibition at 187.5 g/ha [23]: 13.4%; inhibition at 375 g/ha [24]: 100%; inhibition at 1500 g/ha [25]: 50.3%; inhibition at 750 g/ha [26]: 100%; inhibition at 187.5 g/ha [27]: 4.3%; inhibition at 750 g/ha [28]: 33.7%; inhibition at 750 g/ha [29]: 0%; inhibition at 375 g/ha [30]: 16%; inhibition at 1500 g/ha [31]: 11.2%; inhibition at 375 g/ha [32]: 55.2%
C=CCN1C(=O)COc2cc(F)c(-n3nnc4c(cnn4CCC)c3=O)cc21	12.6	42.9	86.4	100	100	90.7	100	100	45.1	52.8	48.8	1.5	7.3	71.7	62.8	67.2	2.3	100	100	67.4	inhibition at 375 g/ha [21]: 25%; inhibition at 187.5 g/ha [22]: 8.3%; inhibition at 187.5 g/ha [23]: 26.9%; inhibition at 375 g/ha [24]: 77%; inhibition at 1500 g/ha [25]: 97.5%; inhibition at 750 g/ha [26]: 100%; inhibition at 187.5 g/ha [27]: 37%; inhibition at 750 g/ha [28]: 78.9%; inhibition at 750 g/ha [29]: 33.3%; inhibition at 375 g/ha [30]: 55%; inhibition at 1500 g/ha [31]: 20.1%; inhibition at 375 g/ha [32]: 82.8%

— ChEMBL document CHEMBL3044834, “Novel protoporphyrinogen oxidase inhibitors: 3H-pyrazolo[3,4-d][1,2,3]triazin-4-one derivatives” (J Agric Food Chem, 2008)
